Data on 3 molecules can be found in publication PMC4325620 (Memórias do Instituto Oswaldo Cruz, 2014).

Like-named read-outs stand apart in the source and are kept apart here.

For assay [1], the system named is intracellular amastigotes of Leishmania (Leishmania) amazonensis. The class given is cell-based, Leishmania (L.) amazonensis (IFLA/BR/1967/PH8). The conditions noted are these: for reduction of infection index: 72 h; for IC50: Peritoneal macrophage. The procedure, abridged:
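Resident peritoneal macrophages from 6-week-old female BALB/c mice, 1 x 10^5/well in RPMI-1640 with 10% FCS and gentamicin, 1 h at 37 °C, 5% CO2. Infected with promastigotes (1 x 10^6/well), 4 h at 35 °C. Extract 50-12.5 µg/mL (24, 48, 72 h) or isolated compounds (72 h) at 35 °C. Giemsa staining; 200 cells counted per replicate. Infection index = % infected macrophages × mean amastigotes per macrophage. IC50 by non-linear dose-response regression.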

In assay [2] the test system is Murine macrophages (J774.A1). As to the kind of experiment: Cytotoxicity assay. The class given is cell-based. Particulars: for IC50: Mus musculus, J774.A1, 48 h; for J774.A1 SI (selectivity index): SI = IC50 mammalian cell/IC50 amastigotes (µg/mL). The procedure, abridged: (§1)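 Cells exposed 48 h at 37 °C, 5% CO2, to four concentrations (0.25-250 µg/mL) in triplicate. Amphotericin B reference (0.025-25 µg/mL); DMSO vehicle control. SRB read-out: fixation in cold 20% TCA, 30 min at 4 °C; 0.1% SRB in 1% acetic acid, 30 min; dye solubilised in 10 mM Trizma; OD 540 nm. IC50 by non-linear regression. SI = mammalian-cell IC50 / amastigote IC50.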

The test system of assay [3] is fibroblast cells (NIH/3T3). As to the kind of experiment: Cytotoxicity assay. The class given is cell-based, murine. Particulars: for IC50: Mus musculus, NIH3T3, 48 h; for NIH/3T3 SI (selectivity index): SI = IC50 mammalian cell/IC50 amastigotes (µg/mL). The procedure, abridged:
as §1

Assay [4] concerns promastigotes of Leishmania donovani. Particulars: ref Camacho et al. 2000; cited from earlier work.
Assay [5] has as its system axenic amastigotes of Leishmania donovani. The conditions noted are these: ref Weniger et al. 2006, Kunert et al. 2008; cited from earlier work.
Assay [6] relates to NO production by L. amazonensis infected cells. In words: Nitric oxide. The class given is cell-based, BALB/c mice. The conditions noted are these: for NO production: vs untreated infected cells; for production of nitric oxide (NO): treated infected cells, concentration not given. The procedure, abridged:
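Supernatants were taken from infected BALB/c peritoneal macrophages treated as in the amastigote assay. Nitrite was quantified against a sodium nitrite standard curve (1-10 µM in RPMI). Results are mean ± SD, compared with untreated infected cells by Student's t test.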

Where [7] appears, read: read-out: Intracellular amastigotes IC50.
[8] abbreviates: read-out: Intracellular amastigotes IC50 (µM).

As for `O=c1cc(-c2ccc(O)c(-c3c(O)cc(O)c4c(=O)cc(-c5ccc(O)cc5)oc34)c2)oc2cc(O)cc(O)c12` [Amentoflavone, amentoflavone], the “reduction of infection index” value is “greater than 90.6%” in assay [1] (all concentrations tested, compared to the control) and about 100% in assay [1] (highest concentration (3 µg/mL)). Besides, the IC50 in assay [1] (setting [7]) worked out at 0.1 µg/mL; in assay [1] (setting [8]) it was 0.2 µM; in assay [2] (read-out: J774.A1 IC50), 3 µg/mL; in assay [2] (read-out: J774.A1 IC50 (µM)), 5.5 µM; in assay [3] (read-out: NIH/3T3 IC50), 2.2 µg/mL; in assay [3] (read-out: NIH/3T3 IC50 (µM)), 4 µM. Moreover, in assay [2], the “J774.A1 SI (selectivity index)” value stood at 30. Further, the “NIH/3T3 SI (selectivity index)” value in assay [3] came out at 22. In addition, the activity on promastigotes result in assay [4] is “poor activity”. Moreover, in assay [5], the “activity on axenic amastigotes” value was “not active”. Further, the NO production entry in assay [6] (0.75 µg/mL, 72 h, p < 0.01) is “significantly lower”; in assay [6] (1.5 µg/mL, 72 h, p < 0.05), “significantly lower”. In addition, the “production of nitric oxide (NO)” value in assay [6] is listed as “lower”.
As to `O=c1cc(-c2ccc(O)c(-c3c(O)cc4oc(-c5ccc(O)cc5)cc(=O)c4c3O)c2)oc2cc(O)cc(O)c12` [Robustaflavone, robustaflavone], in assay [1] (12.5 µg/mL), the “reduction of infection index” value is on record as 90.8%. The IC50 in assay [1] (setting [7]) worked out at 2.8 µg/mL; in assay [1] (setting [8]) it was 5.3 µM; in assay [2] (read-out: J774.A1 IC50), 3.1 µg/mL; in assay [2] (read-out: J774.A1 IC50 (µM)), 5.7 µM; in assay [3] (read-out: NIH/3T3 IC50) it was 25.5 µg/mL; in assay [3] (read-out: NIH/3T3 IC50 (µM)), 47.4 µM. Further, in assay [2], the “J774.A1 SI (selectivity index)” value was 1.1. Moreover, in assay [3], the “NIH/3T3 SI (selectivity index)” value turned out to be 9.1. Moreover, the NO release result in assay [6] (highest concentration tested, 72 h) is “increased”. Moreover, the “production of nitric oxide (NO)” value in assay [6] was “higher”.
Regarding `C[C@@H]1[C@H](O)[C@@H](C)/C=C/C=C/C=C/C=C/C=C/C=C/C=C/[C@H](O[C@@H]2O[C@H](C)[C@@H](O)[C@H](N)[C@@H]2O)C[C@@H]2O[C@](O)(C[C@@H](O)C[C@@H](O)[C@H](O)CC[C@@H](O)C[C@@H](O)CC(=O)O[C@H]1C)C[C@H](O)[C@H]2C(=O)O` [Amphotericin B, reference compound], the IC50 was 0.03 µg/mL in assay [1] (setting [7]); 0.035 µM in assay [1] (setting [8]); 4.3 µg/mL in assay [2] (read-out: J774.A1 IC50); 4.7 µM in assay [2] (read-out: J774.A1 IC50 (µM)); 2.2 µg/mL in assay [3] (read-out: NIH/3T3 IC50); 2.2 µM in assay [3] (read-out: NIH/3T3 IC50 (µM)). Moreover, in assay [2], the “J774.A1 SI (selectivity index)” value amounted to 143.3. For the same molecule, the “NIH/3T3 SI (selectivity index)” value in assay [3] was 73.
